Results of several laboratories.
Compare with care: the assays were run in different laboratories.
SLC6A4: Sodium-dependent serotonin transporter (SLC6A4, Homo sapiens, UniProt P31645)
rep papain-like protease: Replicase polyprotein 1ab, papain-like protease (rep, Porcine epidemic diarrhea virus, UniProt P0C6Y4)

CCOC(=O)[C@@]12C[C@@H]1[C@@H](n1cnc3c(NCc4cccc(Cl)c4)nc(I)nc31)[C@H](O)[C@@H]2O
inhibition (SLC6A4; ligand displacement; radioligand; 10 µM): -5%

Cn1c(C(=O)NCc2cc(O)c(O)c(Br)c2)cc2ccccc21
inhibition (rep papain-like protease; enzyme activity; inhibitor; FRET; 10 µM): 86.3%

CCOC(=O)[C@@]12C[C@@H]1[C@@H](n1cnc3c(NCCCCc4ccccc4)nc(I)nc31)[C@H](O)[C@@H]2O
inhibition (SLC6A4; ligand displacement; radioligand; 10 µM): 20%

NC/C(=C\F)COc1cccc(Cn2c(=S)[nH]c(=O)c3[nH]cnc32)c1
inhibition (D(1A) dopamine receptor (DRD1, Homo sapiens, UniProt P21728); ligand displacement; radioligand; 10 µM): < 50%

CNC(=O)[C@@]12C[C@@H]1[C@@H](n1cnc3c(Nc4ccccc4)nc(C#Cc4ccc(Cl)s4)nc31)[C@H](O)[C@@H]2O
inhibition (SLC6A4; ligand displacement; radioligand; 10 µM): 11%

Cc1ccccc1C(=O)NCc1cc(O)c(O)c(Br)c1
inhibition (rep papain-like protease; enzyme activity; inhibitor; FRET; 10 µM): 115%

Cc1cc(O)c(-c2ccc([C@@H](C)CN(C)C)cc2)c2c1[nH]c(=O)c1sccc12
inhibition (STE20-related kinase adapter protein alpha (STRADA, Homo sapiens, UniProt Q7RTN6); enzyme activity; inhibitor; 0.1 µM): 14.8%

CC(C)C(C(=O)NCc1cc(O)c(O)c(Br)c1)c1ccc(Cl)cc1 (stereo not drawn)
inhibition (Replicase polyprotein 1ab, main protease (rep, Porcine epidemic diarrhea virus, UniProt P0C6Y4); enzyme activity; inhibitor; FRET; 10 µM): 41.9%

Cc1cc(F)cc2c(CCC(=O)N[C@@H]3C(=O)NC[C@H]3O)c(-c3ccc(F)cc3)[nH]c12
inhibition (SLC6A4; cell-free assay; 10 µM): 8%

C#Cc1cc(-c2cc(Nc3nc(N[C@@H](C)c4ccc(F)cn4)ncc3Cl)n[nH]2)ccc1C=O
inhibition (Rhodopsin kinase GRK7 (GRK7, Homo sapiens, UniProt Q8WTQ7); enzyme activity; inhibitor; 0.2 µM): 63%

CCN1/C(=C/C(C)=O)Sc2ccc(F)cc21
inhibition (Type-2 angiotensin II receptor (AGTR2, Homo sapiens, UniProt P50052); ligand displacement; radioligand; 10 µM): 4.51%

N#C[C@@]12C[C@@H]1[C@@H](n1cnc3c(Nc4ccccc4)nc(C#Cc4ccc(Cl)s4)nc31)[C@H](O)[C@@H]2O
inhibition (SLC6A4; ligand displacement; radioligand; 10 µM): 12%

O=C(NCc1cc(O)c(O)c(Br)c1)c1ccc2ccccc2n1
inhibition (rep papain-like protease; enzyme activity; inhibitor; FRET; 10 µM): 45.5%

N#CC[C@@]12C[C@@H]1[C@@H](n1cnc3c(NCCCCCc4ccccc4)nc(I)nc31)[C@H](O)[C@@H]2O
inhibition (SLC6A4; ligand displacement; radioligand; 10 µM): 3%

COc1ccc(CNC(=O)c2ccc(Br)cc2)cc1OC
inhibition (rep papain-like protease; enzyme activity; inhibitor; FRET; 10 µM): 66.1%

CCOC(=O)[C@@]12C[C@@H]1[C@@H](n1cnc3c(NCCCCc4ccccc4)nc(C#Cc4ccc(Cl)s4)nc31)[C@H](O)[C@@H]2O
inhibition (SLC6A4; ligand displacement; radioligand; 10 µM): 16%

O=C(NCc1cc(O)c(O)c(Br)c1)c1cccc(CCl)c1
inhibition (rep papain-like protease; enzyme activity; inhibitor; FRET; 10 µM): 103%

O=C1C=C(Nc2ccc(OCc3cn(Cc4ccccc4)nn3)cc2)C(=O)c2ccccc21
inhibition (BDNF/NT-3 growth factors receptor (NTRK2, Homo sapiens, UniProt Q16620); enzyme activity; inhibitor; radiometric; 10 µM): 0%
